Key:
Format in all cases: functional
Pseudomonas aeruginosa = test: Antibacterial activity against Pseudomonas aeruginosa at 1 to 10 mg/mL after 24 hrs by agar well diffusion method
Procedure, shortened: (§1)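 Agar well diffusion. Bacterial pellets from a 24 h culture (about 10⁴–10⁶ CFU/ml) were spread on nutrient agar (tryptone 1%, yeast extract 0.5%, NaCl 0.5%, agar 1%, pH 7.0). Wells received DMSO solutions at 10 mg/mL, with DMSO as control and tetracycline as reference. Plates ran 24 h at 37 °C. Each zone was measured three times by caliper and averaged; three runs per culture.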

Aspergillus flavus [1] = test: Antifungal activity against Aspergillus flavus after 3 to 4 days by agar well diffusion method
Procedure, shortened: (§2)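 Agar well diffusion on Sabouraud dextrose agar (glucose–peptone–agar 40:10:15), with cultures purified by single-spore isolation. Wells (4 mm × 2 mm) were sealed at the bottom with 0.8% soft agar and loaded with DMSO solutions. DMSO served as control and amphotericin B as reference. Incubation was 30 °C for 3–4 days; each zone was measured three times by caliper and averaged.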

Candida albicans [2] = test: Antifungal activity against Candida albicans after 3 to 4 days by agar well diffusion method; procedure, shortened: as §2
Candida albicans [3] = test: Antifungal activity against Candida albicans at 1 to 10 mg/mL after 3 to 4 days by agar well diffusion method
Procedure, shortened: (§3)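 Fungi were grown on Sabouraud dextrose agar (glucose–peptone–agar 40:10:15) after single-spore purification. Wells (4 mm × 2 mm) were cut and their bottoms sealed with 0.8% soft agar, then loaded with DMSO solutions at 10 mg/mL. DMSO served as control and amphotericin B as reference. Plates incubated at 30 °C for 3–4 days. Inhibition zone diameter was measured three times by caliper and averaged.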

Staphylococcus aureus = test: Antibacterial activity against Staphylococcus aureus at 1 to 10 mg/mL after 24 hrs by agar well diffusion method; procedure, shortened: as §1
Aspergillus flavus [4] = test: Antifungal activity against Aspergillus flavus at 1 to 10 mg/mL after 3 to 4 days by agar well diffusion method; procedure, shortened: as §3

Compound	diameter of the inhibition zone (DIZ) (Pseudomonas aeruginosa) [mm]	MIC (Aspergillus flavus [1]) [µg/mL]	MIC (Candida albicans [2]) [µg/mL]	diameter of the inhibition zone (DIZ) (Candida albicans [3]) [mm]	diameter of the inhibition zone (DIZ) (Staphylococcus aureus) [mm]	diameter of the inhibition zone (DIZ) (Aspergillus flavus [4]) [mm]
O=c1[nH]c(=S)nc2oc3cc(O)ccc3cc1-2	14	< 50	< 50	0	15	0
COc1cc(C2C(C#N)=C(N)Oc3[nH]c(=S)[nH]c(=O)c32)cc(OC)c1OC (centres undefined)	13	< 50	< 50	10	13	0
CCOC(=O)C1=C(N)Oc2[nH]c(=S)[nH]c(=O)c2C1c1ccc(Cl)cc1 (centres undefined)	19	< 50	< 50	13	16	0
CCOC(=O)C1=C(N)Sc2[nH]c(=S)[nH]c(=S)c2C1c1ccc(Cl)cc1 (centres undefined)	18	< 50	< 50	14	16	14
CCOC=C1C(=O)NC(=S)NC1=O	13	–	–	12	13	0
NNC=C1C(=O)NC(=S)NC1=O	18	–	–	0	18	36
COc1cc(C2c3c(nc(N)c(C#N)c3N)Oc3[nH]c(=S)[nH]c(=O)c32)cc(OC)c1OC (centres undefined)	12	< 50	< 50	10	13	0
COc1cc(C2C(C#N)=C(NS(=O)(=O)c3ccccc3)Oc3[nH]c(=S)[nH]c(=O)c32)cc(OC)c1OC (centres undefined)	13	< 50	< 50	12	14	0
COc1cc(C2c3c(nc[nH]c3=O)Oc3[nH]c(=S)[nH]c(=O)c32)cc(OC)c1OC (centres undefined)	13	< 50	< 50	11	15	0
C[C@@H]1[C@H](O)[C@@H](C)/C=C/C=C/C=C/C=C/C=C/C=C/C=C/[C@H](O[C@@H]2O[C@H](C)[C@@H](O)[C@H](N)[C@@H]2O)C[C@@H]2O[C@](O)(C[C@@H](O)C[C@@H](O)[C@H](O)CC[C@@H](O)C[C@@H](O)CC(=O)O[C@H]1C)C[C@H](O)[C@H]2C(=O)O [AMPHOTERICIN B]	–	–	–	19	–	16
CN(C)[C@@H]1C(O)=C(C(N)=O)C(=O)[C@@]2(O)C(O)=C3C(=O)c4c(O)cccc4[C@@](C)(O)[C@H]3C[C@@H]12 [TETRACYCLINE]	28	–	–	–	26	–

Source: ChEMBL document CHEMBL1926503, “Efficient one-pot preparation of novel fused chromeno[2,3-d]pyrimidine and pyrano[2,3-d]pyrimidine derivatives” (2012)
